Assay results taken from ChEMBL document CHEMBL1154869, “Melodinines A-G, monoterpenoid indole alkaloids from Melodinus henryi” (J Nat Prod, 2010).

Tests used:
Format in all cases: functional, cell-based
HL-60 = assay: Cytotoxic activity against human HL60 cells after 48 hrs by MTT assay; details: HL-60, 48 h
Procedure, shortened: (§1)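 Cells kept in RPMI1640 or DMEM with 10% FBS, 5% CO2, 37 °C. Adherent lines seeded in 96-well plates and left 12 h to attach; suspension cells (HL-60) seeded at drug addition, 1 × 10^5 cells/mL. Compounds at 0.0625, 0.32, 1.6, 8 and 40 µM in triplicate for 48 h. Viability by MTT; IC50 from growth curves via Reed and Muench method; cisplatin positive control.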

SMMC-7721 = assay: Cytotoxic activity against human SMMC7721 cells after 48 hrs by MTT assay; details: SMMC-7721, 48 h; procedure, shortened: as §1
SK-BR-3 = assay: Cytotoxic activity against human SK-BR-3 cells after 48 hrs by MTT assay; details: SK-BR-3, 48 h; procedure, shortened: as §1
A549 = assay: Cytotoxic activity against human A549 cells after 48 hrs by MTT assay; details: A549, 48 h; procedure, shortened: as §1

CC[C@]12CCCN3CCc4c(n(c5ccccc45)[C@H](OC)C1)[C@@H]32
IC50 (HL-60): > 40 µM
IC50 (SMMC-7721): > 40 µM
IC50 (SK-BR-3): > 40 µM
IC50 (A549): > 40 µM

CC[C@@]12C=Cn3c4c(c5ccccc53)CCN(CCC1)[C@H]42
IC50 (HL-60): > 40 µM
IC50 (SMMC-7721): > 40 µM
IC50 (SK-BR-3): > 40 µM
IC50 (A549): > 40 µM

CC[C@@H]1CN2CC[C@]34c5ccccc5-n5c3c(cc(C(N)=O)c5=O)[C@H]1C[C@H]24 [LEUCONICINE A]
IC50 (HL-60): > 40 µM
IC50 (SMMC-7721): > 40 µM
IC50 (SK-BR-3): > 40 µM
IC50 (A549): > 40 µM

CC[C@@H]1CN2CC[C@]34c5ccccc5-n5c3c(cc(C(=O)OC)c5=O)[C@H]1C[C@H]24 [LEUCONICINE B]
IC50 (HL-60): > 40 µM
IC50 (SMMC-7721): > 40 µM
IC50 (SK-BR-3): > 40 µM
IC50 (A549): > 40 µM

CCC1=CN2CC[C@]34c5ccccc5-n5c3c(cc(C(=O)OC)c5=O)[C@H]1C[C@H]24 [MELODININE B]
IC50 (HL-60): > 40 µM
IC50 (SMMC-7721): > 40 µM
IC50 (SK-BR-3): > 40 µM
IC50 (A549): > 40 µM

CC[C@@H]1CN2CC[C@]34c5ccccc5-n5c3c(cc(C(=O)O)c5=O)[C@H]1C[C@H]24 [MELODININE C]
IC50 (HL-60): > 40 µM
IC50 (SMMC-7721): > 40 µM
IC50 (SK-BR-3): > 40 µM
IC50 (A549): > 40 µM

COC(=O)C1=C2Nc3ccccc3[C@]23CCN2CC[C@H]1[C@@]1(O[C@H]1C)[C@@H]23 [MELODININE D]
IC50 (HL-60): > 40 µM
IC50 (SMMC-7721): > 40 µM
IC50 (SK-BR-3): > 40 µM
IC50 (A549): > 40 µM

CC[C@@]12CCCN3C(=O)C=C4c5ccccc5N(C(=O)CC1)C432 (some centres undefined) [MELODININE E]
IC50 (HL-60): > 40 µM
IC50 (SMMC-7721): > 40 µM
IC50 (SK-BR-3): > 40 µM
IC50 (A549): > 40 µM

CC[C@]12CCC[N+]3([O-])CCc4c(n(c5ccccc45)[C@H](OC)C1)[C@H]23 (some centres undefined) [MELODININE F]
IC50 (HL-60): > 40 µM
IC50 (SMMC-7721): > 40 µM
IC50 (SK-BR-3): > 40 µM
IC50 (A549): > 40 µM

CC[C@@]12C=Cn3c4c(c5ccccc53)CC[N+]([O-])(CCC1)[C@H]42 (some centres undefined) [MELODININE G]
IC50 (HL-60): > 40 µM
IC50 (SMMC-7721): > 40 µM
IC50 (SK-BR-3): > 40 µM
IC50 (A549): > 40 µM

C/C=C(/C=O)[C@@H]1C[C@H]2c3[nH]c4ccccc4c3CCN2C=C1C(=O)OC [VALLESIACHOTAMINE]
IC50 (HL-60): 2 µM
IC50 (SMMC-7721): 16.8 µM
IC50 (SK-BR-3): 24.7 µM
IC50 (A549): 26 µM
